Paper PMC4278051 (Journal of Breast Cancer, 2014)

What was measured:
[1] = target: transient receptor potential vanilloid 1 (Homo sapiens, UniProt Q8NER1); assay: Competition; settings: inhibition of 1.2 nM ^3[H]RTX binding, MCF-7 membranes, Cheng-Prussoff
TRPV1 [2] = target: T1, TRPV1 (Homo sapiens, UniProt Q8NER1); assay: Inhibition of RTX induced ^45Ca^2+ uptake by antagonists in MCF-7; type: cell-based; settings: in the presence of RTX 2 nM, n=4
MCF-7 cells = assay: MTT reduction proliferation assay; type: cell-based, human; settings: 2, 24, 48 and 72 hours; for MCF-7 cell growth rate / viability compared to the controls (MTT): increasing concentrations (10^-10-10^-4 M capsaicin, capsazepine; 10^-10-10^-6 M RTX, 5-I-RTX), p<0.05, n=6
Outline: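 MCF-7 cells grown in DMEM with 20% FBS were seeded at 5×10^3 cells/100 µL in 96-well plates. Cells were exposed to test compound at increasing concentrations (10-10 up to 10^-4 or 10^-6 M, by compound) and assayed at 2, 24, 48 and 72 h. MTT was added for 4 h at 37 °C, 5% CO2, and formazan was dissolved in DMSO for 10 min at RT. OD was read at 570 nm (n=6, mean±SEM) and analysed by Kruskal-Wallis with Dunn post-test.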

TRPV1 [3] = settings: ref 23 (Rigoni et al.); cited from earlier work
TRPV1 [4] = target: T1, TRPV1; assay: ^45Ca^2+ uptake assay, stimulation by agonists in MCF-7; type: cell-based; settings: for E max of Ca^2+ uptake: 20 minutes at 37℃, 10^-11-10^-3 M, n=4

T1 sequence (Q8NER1 whole entry): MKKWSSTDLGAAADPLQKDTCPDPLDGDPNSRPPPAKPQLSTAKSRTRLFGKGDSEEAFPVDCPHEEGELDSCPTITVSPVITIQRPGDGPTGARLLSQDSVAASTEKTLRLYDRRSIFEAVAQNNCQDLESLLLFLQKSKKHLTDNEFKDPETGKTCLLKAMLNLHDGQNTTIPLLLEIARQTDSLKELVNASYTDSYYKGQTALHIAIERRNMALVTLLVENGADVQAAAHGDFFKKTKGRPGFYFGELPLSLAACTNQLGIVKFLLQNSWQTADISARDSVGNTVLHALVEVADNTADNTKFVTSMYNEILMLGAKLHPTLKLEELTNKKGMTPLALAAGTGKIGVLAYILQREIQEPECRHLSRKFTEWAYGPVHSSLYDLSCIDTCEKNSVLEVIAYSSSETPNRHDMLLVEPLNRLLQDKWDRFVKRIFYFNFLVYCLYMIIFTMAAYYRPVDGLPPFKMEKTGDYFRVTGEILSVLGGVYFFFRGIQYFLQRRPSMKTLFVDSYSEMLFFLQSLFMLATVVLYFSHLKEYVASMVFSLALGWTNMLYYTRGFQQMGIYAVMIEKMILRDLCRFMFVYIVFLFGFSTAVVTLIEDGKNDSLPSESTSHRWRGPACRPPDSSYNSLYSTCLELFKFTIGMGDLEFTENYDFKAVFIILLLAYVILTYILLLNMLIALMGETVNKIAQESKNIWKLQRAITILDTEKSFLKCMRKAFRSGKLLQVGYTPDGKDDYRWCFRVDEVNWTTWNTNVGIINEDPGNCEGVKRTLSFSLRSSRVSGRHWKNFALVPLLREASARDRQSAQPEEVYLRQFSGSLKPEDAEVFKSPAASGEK
Chain of transient receptor potential vanilloid 1 (Q8NER1 whole entry): as above

| Structure (SMILES) | Ki [1] [nM] | E max of Ca^2+ influx inhibition (TRPV1 [2]) [%] | MCF-7 cell growth rate / viability compared to the controls (MTT) (MCF-7 cells) | Potency relative to the antagonist capsazepine (times more potent) (TRPV1 [3]) | EC50 (TRPV1 [4]) [nM] | Agonist character at TRPV1 expressed in MCF-7, from E max of calcium uptake (TRPV1 [4]; ^45Ca^2+ uptake) | E max of Ca^2+ uptake (TRPV1 [4]; ^45Ca^2+ uptake) [cpm] | Time dependence of MCF-7 growth inhibition (MTT) (MCF-7 cells) |
| --- | --- | --- | --- | --- | --- | --- | --- | --- |
| C=C(C)[C@]12C[C@@H](C)[C@@]34O[C@](Cc5ccccc5)(O[C@@H]1[C@@H]3C=C(COC(=O)Cc1cc(I)c(O)c(OC)c1)C[C@]1(O)C(=O)C(C)=C[C@@H]41)O2 [5-I-RTX, 5-iodoresiniferatoxin] | 0.056 | 108.3 | significant decrease | 20 |  |  |  |  |
| CCCCC/C=C\C/C=C\C/C=C\C/C=C\CCCC(=O)NCCO [Anandamide, anandamide] |  |  |  |  | 110 | full agonist | 557.0 |  |
| COc1cc(CNC(=O)CCCC/C=C/C(C)C)ccc1O [Capsaicin, capsaicin] |  |  | significant decrease |  |  |  | 478.8 |  |
| Oc1cc2c(cc1O)CN(C(=S)NCCc1ccc(Cl)cc1)CCC2 [Capsazepine, capsazepine] |  |  | significant decrease |  |  |  |  |  |
| C=C(C)[C@]12C[C@@H](C)[C@@]34O[C@](Cc5ccccc5)(O[C@@H]1[C@@H]3C=C(COC(=O)Cc1ccc(O)c(OC)c1)C[C@]1(O)C(=O)C(C)=C[C@@H]41)O2 [RTX, resiniferatoxin] |  |  | significant decrease |  | 24 |  | 777.0 | time-dependent behavior |
